Laboratory results from ChEMBL document CHEMBL1944538, “Synthetic peptides derived from the sequence of a lasso peptide microcin J25 show antibacterial activity” (Bioorg Med Chem, 2012).
Values after ≈ are worked out from the molar mass of the structure shown. Active and inactive are the calls of the source. No cut-off for these calls is given here. Positions of bridges follow the written chain, without caps; N, C: chain ends. Residues, ends and D or L forms follow the SMILES beside them.

Tests used:
Salmonella typhimurium [1] = assay: Antibacterial activity against Salmonella Typhimurium AFLB 25 after 24 hrs by liquid growth inhibition assay; assay type: functional, Salmonella enterica subsp. enterica serovar Typhimurium; conditions: Salmonella enterica, AFLB 25, 24 h
How it was run: (§1)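 Liquid broth microdilution in LB. Peptide stocks were made in 20% methanol/water (1 or 2.5 mM), then serially doubled in water to final 0.01–100 or 0.5–250 µM. Inoculum was diluted to OD620 0.02–0.05. Plates ran 24 h at 37 °C and were read at OD620. MIC was the lowest concentration giving 100% growth inhibition (0.05 AU). Triplicate wells, three repeat experiments.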

[2] = Cytotoxicity against human MCF7 cells assessed as cell viability up to 100 uM after 24 hrs by MTT assay; assay type: cell-based; conditions: read-out: Activity
How it was run: (§2)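 MTT assay. MDA-MB-435 cells were kept in RPMI 1640 and MCF7 cells in DMEM, both with 10% FBS, penicillin and streptomycin, at 37 °C and 5% CO2. Cells were seeded at 1×10^4/well and grown 24 h. Samples came from 1 mM stocks in 10% DMSO/water, twofold diluted to 0.3125–100 µM, and applied for 24 h. MTT (5 mg/mL) was added for 3.5 h, then DMSO solubilization and A570. Viability is relative to untreated cells; triplicate, mean.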

Escherichia coli [3] = assay: Antibacterial activity against Escherichia coli MC4100 after 24 hrs by liquid growth inhibition assay; assay type: functional; conditions: MC4100, 24 h; how it was run: as §1
Salmonella paratyphi [4] = assay: Antibacterial activity against Salmonella paratyphi after 24 hrs by liquid growth inhibition assay; assay type: functional, Salmonella enterica subsp. enterica serovar Paratyphi A; conditions: Salmonella enterica
Salmonella enteritidis [5] = assay: Antibacterial activity against Salmonella enteritidis AFLB 11 after 24 hrs by liquid growth inhibition assay; assay type: functional, Salmonella enterica subsp. enterica serovar Enteritidis; conditions: Salmonella enterica, AFLB 11, 24 h; how it was run: as §1
Escherichia coli [6] = assay: Antibacterial activity against Escherichia coli DH5alpha after 24 hrs by liquid growth inhibition assay; assay type: functional; conditions: DH5[alpha]; how it was run: as §1
Salmonella typhimurium [7] = assay: Antibacterial activity against Salmonella Typhimurium ATCC 13311 up to 250 uM after 24 hrs by liquid growth inhibition assay; assay type: functional, organism-based; conditions: Salmonella enterica subsp. enterica serovar Typhimurium; how it was run: as §1
Salmonella enteritidis [8] = assay: Antibacterial activity against Salmonella enteritidis AFLB 81 after 24 hrs by liquid growth inhibition assay; assay type: functional, Salmonella enterica subsp. enterica serovar Enteritidis; conditions: Salmonella enterica, AFLB 81, 24 h; how it was run: as §1
[9] = system: Salmonella enterica subsp. enterica serovar Montevideo; assay: Antibacterial activity against Salmonella montevideo 20 up to 250 uM after 24 hrs by liquid growth inhibition assay; assay type: functional; how it was run: as §1
[10] = Antibacterial activity against Salmonella choleraesuis ATCC 10708 after 24 hrs by liquid growth inhibition assay; assay type: functional, Salmonella enterica subsp. enterica serovar Choleraesuis; conditions: Salmonella enterica, ATCC 10708, 24 h
[11] = Cytotoxicity against human MDA-MB-435 cells assessed as cell viability up to 100 uM after 24 hrs by MTT assay; assay type: cell-based; conditions: read-out: Activity; how it was run: as §2
Salmonella enteritidis [12] = assay: Antibacterial activity against Salmonella enteritidis ATCC 13076 after 24 hrs by liquid growth inhibition assay; assay type: functional, Salmonella enterica subsp. enterica serovar Enteritidis; conditions: Salmonella enterica, ATCC 13076, 24 h; how it was run: as §1
Salmonella enteritidis [13] = assay: Antibacterial activity against Salmonella enteritidis AFLB 41 after 24 hrs by liquid growth inhibition assay; assay type: functional, Salmonella enterica subsp. enterica serovar Enteritidis; conditions: Salmonella enterica, AFLB 41, 24 h; how it was run: as §1
[14] = Antibacterial activity against Salmonella newport clinical isolate after 24 hrs by liquid growth inhibition assay; assay type: functional, Salmonella enterica subsp. enterica serovar Newport; conditions: Salmonella enterica; how it was run: as §1
Salmonella enteritidis [15] = assay: Antibacterial activity against Salmonella enteritidis PT8 after 24 hrs by liquid growth inhibition assay; assay type: functional, Salmonella enterica subsp. enterica serovar Enteritidis; conditions: Salmonella enterica, PT8, 24 h; how it was run: as §1
[16] = system: Salmonella enterica subsp. enterica serovar Newport; assay: Inhibition of oxygen consumption in Salmonella newport clinical isolate at 0.25 uM after 35 mins by Gilson Clarke oxygraph analysis; assay type: functional
How it was run: (§3)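 Cells were held 35 min at 37 °C with peptide at the stated concentration. Respiration rate over the next 5 min was measured polarographically with a Clark electrode oxygraph at 37 °C. Results are percent of a peptide-free control; three independent experiments, mean ± SD.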

[17] = system: Salmonella enterica subsp. enterica serovar Heidelberg; assay: Antibacterial activity against Salmonella heidelberg ATCC 8326 up to 250 uM after 24 hrs by liquid growth inhibition assay; assay type: functional; how it was run: as §1
[18] = Cytotoxicity against human MDA-MB-435 cells assessed as cell viability at 3 uM after 24 hrs by MTT assay; assay type: cell-based; conditions: read-out: Activity
[19] = Cytotoxicity against human MCF7 cells assessed as cell viability at 3 uM after 24 hrs by MTT assay; assay type: cell-based; conditions: read-out: Activity
Salmonella enteritidis [20] = assay: Antibacterial activity against Salmonella enteritidis AFLB 81 up to 250 uM after 24 hrs by liquid growth inhibition assay; assay type: functional, organism-based; conditions: Salmonella enterica subsp. enterica serovar Enteritidis; how it was run: as §1
[21] = system: Salmonella enterica subsp. enterica serovar Newport; assay: Inhibition of oxygen consumption in Salmonella newport clinical isolate at 25 uM after 35 mins by Gilson Clarke oxygraph analysis; assay type: functional; how it was run: as §3
[22] = Stability of the compound at 200 uM after overnight incubation by spot on lawn method in the presence of chymotrypsin; assay type: ADME
Salmonella typhimurium [23] = assay: Bactericidal activity against Salmonella Typhimurium ATCC 13311 after 24 hrs; assay type: functional, Salmonella enterica subsp. enterica serovar Typhimurium; conditions: Salmonella enterica, ATCC 13311, 24 h
How it was run: (§4)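 For MBC, 10 µL from each clear well of the 24 h, 37 °C LB broth-dilution plate was spread on LB agar and incubated 24 h at 37 °C. MBC was the lowest concentration giving no growth on agar.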

Salmonella enteritidis [24] = assay: Antibacterial activity against Salmonella enteritidis AFLB 11 up to 250 uM after 24 hrs by liquid growth inhibition assay; assay type: functional, organism-based; conditions: Salmonella enterica subsp. enterica serovar Enteritidis; how it was run: as §1
[25] = Thermostability in boiling water after 3 hrs; assay type: physicochemical; conditions: buffer
Staphylococcus aureus = assay: Antibacterial activity against Staphylococcus aureus ATCC 6538; assay type: functional, organism-based
[26] = Antibacterial activity against Salmonella heidelberg ATCC 8326 after 24 hrs by liquid growth inhibition assay; assay type: functional, Salmonella enterica subsp. enterica serovar Heidelberg; conditions: Salmonella enterica, ATCC 8326, 24 h; how it was run: as §1
[27] = Cytotoxicity against human MDA-MB-435 cells assessed as cell viability at 0.3 to 100 uM after 24 hrs by MTT assay; assay type: cell-based; conditions: read-out: Activity; how it was run: as §2
Salmonella enteritidis [28] = assay: Antibacterial activity against Salmonella enteritidis ATCC 13076 up to 250 uM after 24 hrs by liquid growth inhibition assay; assay type: functional, organism-based; conditions: Salmonella enterica subsp. enterica serovar Enteritidis; how it was run: as §1
Salmonella paratyphi [29] = assay: Antibacterial activity against Salmonella paratyphi up to 250 uM after 24 hrs by liquid growth inhibition assay; assay type: functional, organism-based; conditions: Salmonella enterica subsp. enterica serovar Paratyphi A
Escherichia coli [30] = assay: Antibacterial activity against Escherichia coli MC4100 up to 250 uM after 24 hrs by liquid growth inhibition assay; assay type: functional, organism-based; how it was run: as §1
[31] = Bactericidal activity against Salmonella choleraesuis ATCC 10708 after 24 hrs; assay type: functional, Salmonella enterica subsp. enterica serovar Choleraesuis; conditions: Salmonella enterica, ATCC 10708, 24 h
How it was run: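 MBC: 10 μL from each clear well of the 24 h, 37 °C LB broth MIC plate spread on LB agar, incubated 24 h at 37 °C; MBC = lowest concentration with no growth on the plate.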

Salmonella enteritidis [32] = assay: Antibacterial activity against Salmonella enteritidis AFLB 41 up to 250 uM after 24 hrs by liquid growth inhibition assay; assay type: functional, organism-based; conditions: Salmonella enterica subsp. enterica serovar Enteritidis; how it was run: as §1
Salmonella typhimurium [33] = assay: Antibacterial activity against Salmonella Typhimurium ATCC 13311 after 24 hrs by liquid growth inhibition assay; assay type: functional, Salmonella enterica subsp. enterica serovar Typhimurium; conditions: Salmonella enterica, ATCC 13311, 24 h; how it was run: as §1
[34] = Cytotoxicity against human MCF7 cells assessed as cell viability at 0.3 to 100 uM after 24 hrs by MTT assay; assay type: cell-based; conditions: read-out: Activity; how it was run: as §2
Salmonella enteritidis [35] = assay: Bactericidal activity against Salmonella enteritidis ATCC P76 after 24 hrs by liquid growth inhibition assay; assay type: functional, Salmonella enterica subsp. enterica serovar Enteritidis; conditions: Salmonella enterica, ATCC P76, 24 h
Enterococcus faecalis = assay: Antibacterial activity against Enterococcus faecalis ATCC 19433; assay type: functional, organism-based
[36] = Stability of the compound at 150 uM after 30 mins by RP-HPLC analysis in the presence of pepsin; assay type: ADME; conditions: 0.5 h
How it was run: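 Peptide (150 µM) was incubated at 37 °C with pepsin (4% w/w) in 0.1 N HCl. Aliquots taken at 0 and 30 min were quenched into 0.1 N NaOH/70% methanol and centrifuged. Supernatant was analysed by C18 RP-HPLC (15–50% isopropanol/water, 0.05% TFA, 35 min, UV 220 nm). Fragments were identified by MALDI-TOF.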

[37] = Bactericidal activity against Salmonella newport clinical isolate after 24 hrs; assay type: functional, Salmonella enterica subsp. enterica serovar Newport; conditions: Salmonella enterica; how it was run: as §4
Escherichia coli [38] = assay: Antibacterial activity against Escherichia coli DH5alpha up to 250 uM after 24 hrs by liquid growth inhibition assay; assay type: functional, organism-based; conditions: DH5[alpha]; how it was run: as §1

CC[C@H](C)[C@H](NC(=O)CNC(=O)[C@@H](NC(=O)[C@H](Cc1ccccc1)NC(=O)[C@H](Cc1ccc(O)cc1)NC(=O)[C@@H]1CCC(=O)NCC(=O)NCC(=O)N[C@@H](C)C(=O)NCC(=O)N[C@@H](Cc2cnc[nH]2)C(=O)N[C@@H](C(C)C)C(=O)N2CCC[C@H]2C(=O)N1)C(C)C)C(=O)NCC(=O)N[C@H](C(=O)N1CCC[C@H]1C(=O)N[C@H](C(=O)N[C@@H](CO)C(=O)N[C@@H](Cc1ccccc1)C(=O)N[C@@H](Cc1ccc(O)cc1)C(=O)NCC(=O)O)[C@@H](C)CC)[C@@H](C)O [MICROCIN J25] (GGAGHVPEYFVGIGTPISFYG-OH; lactam N-8)
MIC (Salmonella typhimurium [1]): 2.8 µM (≈ 5.9 µg/mL) | viability at 24 h [2]: > 80% | MIC (Escherichia coli [3]): 5 µM (≈ 10.5 µg/mL) | MIC (Salmonella paratyphi [4]): 1.5 µM (≈ 3.16 µg/mL) | MIC (Salmonella enteritidis [5]): 2 µM (≈ 4.21 µg/mL) | MIC (Escherichia coli [6]): 5 µM (≈ 10.5 µg/mL) | Activity (Salmonella typhimurium [7]): inactive | MIC (Salmonella enteritidis [8]): 1.7 µM (≈ 3.58 µg/mL) | Activity [9]: inactive | MIC [10]: 1.5 µM (≈ 3.16 µg/mL) | viability at 24 h [11]: > 80% | MIC (Salmonella enteritidis [12]): 1.8 µM (≈ 3.79 µg/mL) | MIC (Salmonella enteritidis [13]): 1.6 µM (≈ 3.37 µg/mL) | MIC [14]: 0.5 µM (≈ 1.05 µg/mL) | MIC (Salmonella enteritidis [15]): 1.5 µM (≈ 3.16 µg/mL) | inhibition [16]: Active | Activity [17]: inactive

COc1cccc2c1C(=O)c1c(O)c3c(c(O)c1C2=O)C[C@@](O)(C(=O)CO)C[C@@H]3O[C@H]1C[C@H](N)[C@H](O)[C@H](C)O1 [DOXORUBICIN]
viability at 24 h, 3 µM [18]: 20% | viability at 24 h, 3 µM [19]: 20%

CC[C@H](C)[C@@H]1NC(=O)CNC(=O)[C@H](C(C)C)NC(=O)[C@H](Cc2ccccc2)NC(=O)[C@H](Cc2ccc(O)cc2)NC(=O)[C@@H]2CCC(=O)NCC(=O)NCC(=O)N[C@@H](C)C(=O)N[C@@H](CSSC[C@@H](C(=O)O)NC(=O)[C@H](Cc3ccccc3)NC(=O)[C@H](CO)NC(=O)[C@H]([C@@H](C)CC)NC(=O)[C@@H]3CCCN3C(=O)[C@H]([C@@H](C)O)NC(=O)CNC1=O)C(=O)N[C@@H](Cc1cnc[nH]1)C(=O)N[C@@H](C(C)C)C(=O)N1CCC[C@H]1C(=O)N2 (GGACHVPEYFVGIGTPISFC-OH; disulfide 4-20; lactam N-8)
MIC (Salmonella typhimurium [1]): 85 µM (≈ 173 µg/mL) | Activity (Salmonella enteritidis [20]): inactive | inhibition [21]: Active | Stability [22]: Unstable | MBC (Salmonella typhimurium [23]): 125 µM (≈ 254 µg/mL) | Activity (Salmonella enteritidis [24]): inactive | Stability [25]: Stable | Activity (Staphylococcus aureus): inactive | Activity [9]: inactive | MIC [10]: 90 µM (≈ 183 µg/mL) | MIC [26]: 83 µM (≈ 169 µg/mL) | viability at 24 h, up to 100 µM [27]: > 90% | Activity (Salmonella enteritidis [28]): inactive | Activity (Salmonella paratyphi [29]): inactive | Activity (Escherichia coli [30]): inactive | MBC [31]: 125 µM (≈ 254 µg/mL) | Activity (Salmonella enteritidis [32]): inactive | MIC [14]: 25 µM (≈ 50.9 µg/mL) | MIC (Salmonella typhimurium [33]): 75 µM (≈ 153 µg/mL) | MIC (Salmonella enteritidis [15]): 80 µM (≈ 163 µg/mL) | viability at 24 h, up to 100 µM [34]: > 90% | MBC (Salmonella enteritidis [35]): 125 µM (≈ 254 µg/mL) | Activity (Enterococcus faecalis): inactive | Stability [36]: Unstable | MBC [37]: 31.2 µM (≈ 63.6 µg/mL) | Activity (Escherichia coli [38]): inactive
